Measured values pooled from the literature.
Compare with care: the assays were run in different laboratories.
ABL1 non-phosphorylated: Tyrosine-protein kinase ABL1, non-phosphorylated (ABL1, Homo sapiens, UniProt P00519)
ABL1 E255K: Tyrosine-protein kinase ABL1 (ABL1, Homo sapiens, UniProt P00519, E255K)
ABL1 T315I phosphorylated: Tyrosine-protein kinase ABL1, phosphorylated (ABL1, Homo sapiens, UniProt P00519, T315I)
ABL1 E255K phosphorylated: Tyrosine-protein kinase ABL1, phosphorylated (ABL1, Homo sapiens, UniProt P00519, E255K)
ABL1 phosphorylated: Tyrosine-protein kinase ABL1, phosphorylated (ABL1, Homo sapiens, UniProt P00519)
ABL1 Y253F phosphorylated: Tyrosine-protein kinase ABL1, phosphorylated (ABL1, Homo sapiens, UniProt P00519, Y253F)
ABL1 H396P phosphorylated: Tyrosine-protein kinase ABL1, phosphorylated (ABL1, Homo sapiens, UniProt P00519, H396P)
ABL1 Q252H phosphorylated: Tyrosine-protein kinase ABL1, phosphorylated (ABL1, Homo sapiens, UniProt P00519, Q252H)
ABL1 T315I non-phosphorylated: Tyrosine-protein kinase ABL1, non-phosphorylated (ABL1, Homo sapiens, UniProt P00519, T315I)
ABL1 Q252H: Tyrosine-protein kinase ABL1 (ABL1, Homo sapiens, UniProt P00519, Q252H)
ABL1 H396P non-phosphorylated: Tyrosine-protein kinase ABL1, non-phosphorylated (ABL1, Homo sapiens, UniProt P00519, H396P)

`FC(F)(F)Oc1cccc(-c2cnc3ccc(-c4ccncc4)nn23)c1` has a remaining binding of 68% (ABL1 non-phosphorylated; cell-free assay, competition with immobilised ligand; 5 µM).
With `F[C@@H]1CCN(c2nccc(-c3cnn4ncccc34)n2)C1` the remaining binding was 100% (ABL1 E255K; binding; 1 µM).
`C[C@@H](c1ccc(-n2cnc3c(N)ncnc32)cc1)N1CCc2nn(C)c(Cc3ccccc3)c2C1=O` has a remaining binding of 15% (ABL1 non-phosphorylated; binding, competition with immobilised ligand; 0.1 µM).
`CCN1CCN(Cc2ccc(C(=O)Nc3ccc(C)c(Oc4ccc5c(c4)CC(=O)N5)c3)cc2C(F)(F)F)CC1` has a remaining binding of 88% (ABL1 T315I phosphorylated; binding, competition with immobilised ligand; 1 µM).
`O=C(NCCCN1CCOCC1)c1ccc(Nc2ncc(Cl)c(-c3ccc(Cl)s3)n2)cc1` has a remaining binding of 37% (ABL1 E255K phosphorylated; binding, competition with immobilised ligand; 1 µM).
`CC(C)(C)c1ccc(-c2nc(CBr)nn2-c2cccc(O)c2)cc1` has a remaining binding of 82% (ABL1 non-phosphorylated; cell-free assay, competition with immobilised ligand; 10 µM).
`COc1cnc(Nc2cccc(S(N)(=O)=O)c2)nc1N1CCN(c2ccccc2)C(=O)C1` has a remaining binding of 77% (ABL1 non-phosphorylated; binding, competition with immobilised ligand; 1 µM).
The remaining binding of `O=C(Nc1c[nH]nc1C(=O)NC1CCNCC1)c1cc(F)cc(F)c1` is reported as 98% (ABL1 T315I phosphorylated; binding, competition with immobilised ligand; 1 µM).
`N#Cc1ccccc1CSc1nnc2c(n1)[nH]c1ccccc12` gave a remaining binding of 94% (ABL1 phosphorylated; binding, competition with immobilised ligand; 10 µM).
For `CO[C@H]1CC[C@H](CNc2ccc(S(=O)(=O)NC(=O)c3ccc(N4CCN(CC5=C(c6ccc(Cl)cc6)CC(C)(C)CC5)CC4)cc3Oc3cnc4[nH]ccc4c3)cc2[N+](=O)[O-])CC1`, the remaining binding was 74% (ABL1 E255K phosphorylated; binding, competition with immobilised ligand; 1 µM).
The remaining binding of `CN(C)c1nccc(-c2cnc3ncccn23)n1` is reported as 42% (ABL1 E255K; binding; 1 µM).
`CSc1cccnc1N1CCN(Cc2nc3ccccc3[nH]2)CC1` has a remaining binding of 76% (ABL1 Y253F phosphorylated; cell-free assay, competition with immobilised ligand; 1 µM).
`CN1CCN(c2ccc(Nc3nccc(-c4cccc([N+](=O)[O-])c4)n3)cc2C(F)(F)F)CC1` has a remaining binding of 4% (Tyrosine-protein kinase ABL1 (ABL1, Homo sapiens, UniProt P00519, Y253F); binding; 10 µM).
With `CCOC(=O)c1cc2cc(-c3cc(C(=O)NCc4ccc(C(=O)O)cc4)nn3C)ccc2[nH]1` the remaining binding was 85% (ABL1 H396P phosphorylated; cell-free assay, competition with immobilised ligand; 0.1 µM).
With `CN(C)c1nccc(-c2cnn3ncccc23)n1` the remaining binding was 60% (ABL1 E255K; binding; 1 µM).
With `COc1cc(-c2cn(C3CCc4c(F)cccc4N(CC(F)(F)F)C3=O)nn2)ccc1-n1cnc(C)c1` (centres unmarked) the remaining binding was 100% (ABL1 Q252H phosphorylated; cell-free assay, competition with immobilised ligand; 1 µM).
`N[C@H]1CCN(c2nccc(-c3cnn4ncccc34)n2)C1` gave a remaining binding of 88% (ABL1 phosphorylated; binding; 1 µM).
`COC(=O)Nc1nc2ccc(C(=O)c3ccccc3)cc2[nH]1` has a remaining binding of 2.2% (ABL1 E255K phosphorylated; cell-free assay, competition with immobilised ligand; 10 µM).
`O=C(c1ccc(Nc2ncc(Cl)c(-c3ccc(Cl)s3)n2)cc1)N1CCC(N2CCCC2)CC1` gave a remaining binding of 0% (ABL1 T315I non-phosphorylated; binding, competition with immobilised ligand; 1 µM).
The remaining binding of `CNC(=O)[C@@H]1CC[C@@H](n2c(-c3ccc4cnccc4c3)nc3ccc(C(=O)NCc4cccc(C(N)=O)c4)cc32)C1` is reported as 90% (ABL1 phosphorylated; binding, competition with immobilised ligand; 1 µM).
`Cc1cnn2ncc(-c3ccnc(N(C)C)n3)c2c1` gave a remaining binding of 100% (ABL1 Q252H; binding; 1 µM).
`CCOCCn1cc(C(=O)Nc2ccc(-n3nc(-c4cccnc4)cc3C(F)(F)F)cn2)ccc1=O` has a remaining binding of 96% (ABL1 T315I phosphorylated; cell-free assay, competition with immobilised ligand; 1 µM).
`COc1cnc(Nc2cccc(S(N)(=O)=O)c2)nc1N1CCN(c2ccccc2)CC1` gave a remaining binding of 87% (ABL1 H396P phosphorylated; binding, competition with immobilised ligand; 1 µM).
`CC1CCCN1c1nccc(-c2cnn3ncccc23)n1` (centres unmarked) has a remaining binding of 97% (ABL1 Q252H; binding; 1 µM).
`O=C(c1ccc(Nc2nccc(-c3cc4ccccc4s3)n2)cc1)N1CCC(N2CCCC2)CC1` gave a remaining binding of 78% (Tyrosine-protein kinase ABL1, non-phosphorylated (ABL1, Homo sapiens, UniProt P00519, F317L); binding, competition with immobilised ligand; 1 µM).
For `c1cncc(-c2cccc(Nc3nccc(NC4CCCCC4)n3)c2)c1`, the remaining binding was 73% (ABL1 T315I phosphorylated; binding, competition with immobilised ligand; 10 µM).
With `C=CC(=O)N1CCC(C(=O)NCC(=O)N2CCN(c3nc(-c4cnc(N)nc4C(F)F)nc(N4CCOCC4)n3)CC2)CC1` the remaining binding was 100% (ABL1 Q252H phosphorylated; binding, competition with immobilised ligand; 1 µM).
The remaining binding of `C[C@H]1CCN(c2nccc(-c3cnn4ncccc34)n2)C1` is reported as 82% (Tyrosine-protein kinase ABL1 (ABL1, Homo sapiens, UniProt P00519, F317L); binding; 1 µM).
`O=C(NCC1CCOCC1)c1n[nH]cc1NC(=O)c1c(F)cccc1F` has a remaining binding of 76% (ABL1 H396P non-phosphorylated; binding, competition with immobilised ligand; 1 µM).
The remaining binding of `O=C(O)[C@H]1[C@H](Cn2nnc3ccccc3c2=O)CC[C@@H]1C(=O)c1ccc(OCCC2CCOCC2)cc1` is reported as 94% (ABL1 H396P non-phosphorylated; cell-free assay, competition with immobilised ligand; 1 µM).
`c1cnn2ncc(-c3ccnc(N4CCC45COC5)n3)c2c1` gave a remaining binding of 68% (ABL1 non-phosphorylated; binding; 1 µM).
For `CN(c1ccnc(CNc2nc(Nc3ccc4c(c3)CC(=O)N4)ncc2C(F)(F)F)n1)S(C)(=O)=O`, the remaining binding was 40% (ABL1 phosphorylated; cell-free assay, competition with immobilised ligand; 1 µM).
With `O=C(c1ccc(Nc2ncc(Cl)c(-c3cc4ccccc4s3)n2)cc1)N1CCC(N2CCCC2)CC1` the remaining binding was 26% (ABL1 phosphorylated; binding, competition with immobilised ligand; 1 µM).
`Nc1ncc2c(n1)-c1c([nH]c3ccc(C#CC4CC4)cc13)CCCC2` has a remaining binding of 79% (ABL1 T315I non-phosphorylated; binding, competition with immobilised ligand; 1 µM).
`O=C(NCCCN1CCOCC1)c1ccc(Nc2nccc(-c3cc4ccccc4s3)n2)cc1` gave a remaining binding of 37% (ABL1 phosphorylated; binding, competition with immobilised ligand; 1 µM).
With `COc1ncc2cc3ccccc3nc2c1C#N` the remaining binding was 100% (Tyrosine-protein kinase ABL1, phosphorylated (ABL1, Homo sapiens, UniProt P00519, F317I); cell-free assay, competition with immobilised ligand; 5 µM).
The remaining binding of `CNC(=O)c1ccc(Nc2ncc(C(F)(F)F)c(NCc3nccnc3N(C)S(C)(=O)=O)n2)cc1` is reported as 88% (ABL1 non-phosphorylated; cell-free assay, competition with immobilised ligand; 0.1 µM).
With `Cc1cnc(Nc2ccc(C(=O)N3CCC(N4CCCC4)CC3)cc2)nc1-c1cc2ccccc2s1` the remaining binding was 0.6% (ABL1 Y253F phosphorylated; binding, competition with immobilised ligand; 1 µM).
